Data set [1] can be described thus: Inhibition of trypsin-like activity of 20S proteasome in lymphoblastoid cells after 30 mins. The class given is cell-based, Homo sapiens. The method, boiled down: (§1)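 Proteasome partially purified from lymphoblastoid cell lines, then affinity-purified (anti-α-subunit mAb) and dialyzed against 25 mM Tris-HCl pH 7.5; protein by BCA. Enzyme untreated or pretreated with 0.001–10 test compound, then incubated with subsite-specific fluorogenic substrate 30 min at 37 °C in activity buffer; fluorescence ex 360/em 465 nm. IC50 from fit of percent control vs concentration, Y=100/(1+(X/IC50))^A.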

Data set [2] can be described thus: Inhibition of chymotrypsin-like activity of 20S proteasome in lymphoblastoid cells after 30 mins. The class given is cell-based, Homo sapiens. The method, boiled down:
as §1

Data set [3] is described as follows: Inhibition of peptidylglutamyl-peptide hydrolyzing-like activity of 20S proteasome in lymphoblastoid cells after 30 mins. It is filed as cell-based, Homo sapiens. In short, it runs like this:
as §1

For data set [4], the species on record is Homo sapiens. The data set is described as follows: Stability in human plasma after 6 hrs.

This is an account of results in ChEMBL document CHEMBL1147181, “Glutamine vinyl ester proteasome inhibitors selective for trypsin-like (beta2) subunit” (Eur J Med Chem, 2007).

The structures appear in SMILES notation.

Consider `CCOC(=O)/C=C/[C@H](CCC(N)=O)NC(=O)[C@H](CO)NC(=O)[C@@H](NC(=O)c1cccc(O)c1C)C(C)C`, for which the IC50 was 0.056 µM in data set [1], more than 10 µM in data set [2] and more than 10 µM in data set [3]. The same compound showed a half-life in data set [4] of more than 6 h.

As for `CCOC(=O)/C=C/[C@H](CC(C)C)NC(=O)[C@@H]1Cc2ccccc2CN1C(=O)[C@@H](NC(=O)c1cccc(O)c1C)C(C)C`, the results for the IC50 in data set [1], in data set [2] and in data set [3] were 8.51 µM, more than 10 µM and more than 10 µM, respectively. Further, the half-life in data set [4] is more than 6 h.

On to `CCOC(=O)/C=C/[C@H](CCC(N)=O)NC(=O)[C@H](CC(C)C)NC(=O)[C@@H]1Cc2ccccc2CN1C(=O)c1cccc(O)c1C`, for which the IC50 was 0.435 µM in data set [1], more than 10 µM in data set [2] and more than 10 µM in data set [3]. The same compound gave a half-life in data set [4] of more than 6 h.

For `CCOC(=O)/C=C/[C@H](CCC(N)=O)NC(=O)[C@H](CC(C)C)NC(=O)[C@H](CC(C)C)NC(=O)c1cccc(O)c1C`, the 50% inhibitory concentration (IC50) in data set [1] was 0.145 µM; in data set [2] it was 8.41 µM; in data set [3], more than 10 µM. This compound also yielded a half-life in data set [4] of more than 6 h.

In the case of `CCOC(=O)/C=C/[C@H](CC(C)C)NC(=O)[C@H](CC(C)C)NC(=O)[C@@H]1Cc2ccccc2CN1C(=O)c1cccc(O)c1C`, the IC50 in data set [1] was 0.157 µM; in data set [2], 6.89 µM; in data set [3], more than 10 µM. In addition, the half-life in data set [4] was more than 6 h.

For `CCOC(=O)/C=C/[C@H](CCC(N)=O)NC(=O)[C@@H]1Cc2ccccc2CN1C(=O)[C@H](CC(C)C)NC(=O)c1cccc(O)c1C`, the half-maximal inhibitory concentration (IC50) in data set [1] is 5.89 µM; in data set [2], more than 10 µM; in data set [3] it was more than 10 µM. In data set [4], this compound gave a half-life of more than 6 h.

`CCOC(=O)/C=C/[C@H](CC(C)C)NC(=O)[C@@H]1Cc2ccccc2CN1C(=O)[C@H](CC(C)C)NC(=O)c1cccc(O)c1C`: the half-maximal inhibitory concentration (IC50) in data set [1], in data set [2] and in data set [3] was more than 10 µM each time. In data set [4], this compound displayed a half-life of more than 6 h.

Regarding `CCOC(=O)/C=C/[C@H](CC(C)C)NC(=O)[C@H](CO)NC(=O)[C@@H](NC(=O)c1cccc(O)c1C)C(C)C`, the IC50 was 0.033 µM in data set [1], more than 10 µM in data set [2] and more than 10 µM in data set [3]. In data set [4], this compound registered a half-life of more than 6 h.

As to `CCOC(=O)/C=C/[C@H](CCC(N)=O)NC(=O)[C@H](CO)NC(=O)[C@@H]1Cc2ccccc2CN1C(=O)c1cccc(O)c1C`, the results for the IC50 in data set [1], in data set [2] and in data set [3] were 0.349 µM, more than 10 µM and more than 10 µM, respectively. In data set [4], this compound came in with a half-life of more than 6 h.

As to `CCOC(=O)/C=C/[C@H](CC(C)C)NC(=O)[C@H](CO)NC(=O)[C@@H]1Cc2ccccc2CN1C(=O)c1cccc(O)c1C`, the results for the IC50 in data set [1], in data set [2] and in data set [3] were 0.098 µM, 7.36 µM and more than 10 µM, respectively. Further, in data set [4], the half-life is more than 6 h.

In the case of `CCOC(=O)/C=C/[C@H](CCC(N)=O)NC(=O)[C@@H]1Cc2ccccc2CN1C(=O)[C@@H](NC(=O)c1cccc(O)c1C)C(C)C`, the results for the IC50 in data set [1], in data set [2] and in data set [3] were 2.34 µM, more than 10 µM and more than 10 µM, respectively. Also, the half-life in data set [4] was more than 6 h.

A word on the IC50: it is the concentration at which inhibition is half-maximal. A word on the half-life: it is the time needed for the level to fall by half in the phase considered. High values mean slow decline, low ones rapid decline.
